Test results: ChEMBL document CHEMBL1121612, “Ivermectin, a new broad-spectrum antiparasitic agent” (1980)

Tests used:
Format in all cases: functional
Ovis aries [1] = assay: Activity against adult gastrointestinal helminths of experimentally infected sheep on oral administration of Ostertagia circumcincta at 0.05 mg/kg.
Ovis aries [2] = assay: Activity against adult gastrointestinal helminths of experimentally infected sheep on oral administration of Haemonchus contortus at 0.05 mg/kg.
In short: (§1)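 Sheep were experimentally infected with benzimidazole-resistant isolates of this species among six gastrointestinal helminths and dosed orally. Efficacy against the adult worms was scored per species.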

Ovis aries [3] = assay: Activity against adult gastrointestinal helminths of experimentally infected sheep on oral administration of Cooperia species at 0.05 mg/kg.
Ovis aries [4] = assay: Activity against adult gastrointestinal helminths of experimentally infected sheep on oral administration of Trichostrongylus axei at 0.05 mg/kg.
Ovis aries [5] = assay: Activity against adult gastrointestinal helminths of experimentally infected sheep on oral administration of Oesophagostomum columbianum at 0.05 mg/kg.
Ovis aries [6] = assay: Activity against adult gastrointestinal helminths of experimentally infected sheep on oral administration of Trichostrongylus colubriformis at 0.05 mg/kg.; in short: as §1
Ovis aries [7] = assay: Activity against adult gastrointestinal helminths of experimentally infected sheep on oral administration of Trichostrongylus colubriformis at 0.15 mg/kg.
In short: (§2)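 Sheep were given the compound orally, each at one dose, with experimental infections of six gastrointestinal nematode species. The Haemonchus contortus and Trichostrongylus colubriformis strains were benzimidazole-resistant. Efficacy against adult worms was recorded as a categorical score.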

Ovis aries [8] = assay: Activity against adult gastrointestinal helminths of experimentally infected sheep on oral administration of Trichostrongylus axei at 0.15 mg/kg.
In short: (§3)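 Sheep were given the compound orally, each at one dose, with concurrent experimental infections of six adult gastrointestinal nematode species. Efficacy against adult worms was recorded as a categorical score for each species.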

Ovis aries [9] = assay: Activity against adult gastrointestinal helminths of experimentally infected sheep on oral administration of Oesophagostomum columbianum at 0.15 mg/kg.; in short: as §3
Ovis aries [10] = assay: Activity against adult gastrointestinal helminths of experimentally infected sheep on oral administration of Haemonchus contortus at 0.15 mg/kg 75-90; in short: as §2
Ovis aries [11] = assay: Activity against adult gastrointestinal helminths of experimentally infected sheep on oral administration of Ostertagia circumcincta at 0.15 mg/kg; 75-90; in short: as §3
Ovis aries [12] = assay: Activity against adult gastrointestinal helminths of experimentally infected sheep on oral administration of Cooperia species at 0.15 mg/kg.; in short: as §3
Ovis aries [13] = assay: Activity against adult gastrointestinal helminths of experimentally infected sheep on oral administration of Oesophagostomum columbianum at 0.1 mg/kg.; in short: as §3
Ovis aries [14] = assay: Activity against adult gastrointestinal helminths of experimentally infected sheep on oral administration of Cooperia species at 0.1 mg/kg.; in short: as §3
Ovis aries [15] = assay: Activity against adult gastrointestinal helminths of experimentally infected sheep on oral administration of Trichostrongylus axei at 0.1 mg/kg.; in short: as §3
Ovis aries [16] = assay: Activity against adult gastrointestinal helminths of experimentally infected sheep on oral administration of Haemonchus contortus at 0.1 mg/kg.; in short: as §2
Ovis aries [17] = assay: Activity against adult gastrointestinal helminths of experimentally infected sheep on oral administration of Ostertagia circumcincta at 0.1 mg/kg.; in short: as §3
Ovis aries [18] = assay: Activity against adult gastrointestinal helminths of experimentally infected sheep on oral administration of Trichostrongylus colubriformis at 0.1 mg/kg.; in short: as §2
Ovis aries [19] = assay: Activity against adult gastrointestinal helminths of experimentally infected sheep on oral administration of Haemonchus contortus at 0.2 mg/kg.; in short: as §2
Ovis aries [20] = assay: Activity against adult gastrointestinal helminths of experimentally infected sheep on oral administration of Ostertagia circumcincta at 0.2 mg/kg.; in short: as §3
Ovis aries [21] = assay: Activity against adult gastrointestinal helminths of experimentally infected sheep on oral administration of Cooperia species at 0.2 mg/kg.; in short: as §3
Ovis aries [22] = assay: Activity against adult gastrointestinal helminths of experimentally infected sheep on oral administration of Oesophagostomum columbianum at 0.2 mg/kg.; in short: as §3
Ovis aries [23] = assay: Activity against adult gastrointestinal helminths of experimentally infected sheep on oral administration of Trichostrongylus colubriformis at 0.2 mg/kg.; in short: as §2
Ovis aries [24] = assay: Activity against adult gastrointestinal helminths of experimentally infected sheep on oral administration of Trichostrongylus axei at 0.2 mg/kg.; in short: as §3
Ovis aries [25] = assay: Activity against adult gastrointestinal helminths of experimentally infected sheep on oral administration of Trichostrongylus axei at 0.3 mg/kg.; in short: as §3
Ovis aries [26] = assay: Activity against adult gastrointestinal helminths of experimentally infected sheep on oral administration of Trichostrongylus colubriformis at 0.3 mg/kg.; in short: as §2
Ovis aries [27] = assay: Activity against adult gastrointestinal helminths of experimentally infected sheep on oral administration of Oesophagostomum columbianum at 0.3 mg/kg.; in short: as §3
Ovis aries [28] = assay: Activity against adult gastrointestinal helminths of experimentally infected sheep on oral administration of Haemonchus contortus at 0.3 mg/kg.; in short: as §2
Ovis aries [29] = assay: Activity against adult gastrointestinal helminths of experimentally infected sheep on oral administration of Ostertagia circumcincta at 0.3 mg/kg.; in short: as §3
Ovis aries [30] = assay: Activity against adult gastrointestinal helminths of experimentally infected sheep on oral administration of Cooperia species at 0.3 mg/kg; 75-90; in short: as §3
Ovis aries [31] = assay: Activity against adult gastrointestinal helminths of experimentally infected sheep on oral administration of Trichostrongylus colubriformis at 0.3 mg/kg; 50-74; in short: as §2
Ovis aries [32] = assay: Activity against adult gastrointestinal helminths of experimentally infected sheep on oral administration of Cooperia species at 0.3 mg/kg.; in short: as §3
Ovis aries [33] = assay: Activity against adult gastrointestinal helminths of experimentally infected sheep on oral administration of Ostertagia circumcincta at 0.3 mg/kg; 75-90; in short: as §3
Ovis aries [34] = assay: Activity against adult gastrointestinal helminths of experimentally infected sheep on oral administration of Trichostrongylus colubriformis at 3.0 mg/kg.; in short: as §2
Ovis aries [35] = assay: Activity against adult gastrointestinal helminths of experimentally infected sheep on oral administration of Oesophagostomum columbianum at 3.0 mg/kg.; in short: as §3
Ovis aries [36] = assay: Activity against adult gastrointestinal helminths of experimentally infected sheep on oral administration of Cooperia species at 3.0 mg/kg; 50-74; in short: as §3
Ovis aries [37] = assay: Activity against adult gastrointestinal helminths of experimentally infected sheep on oral administration of Haemonchus contortus at 3.0 mg/kg; 50-74; in short: as §2
Ovis aries [38] = assay: Activity against adult gastrointestinal helminths of experimentally infected sheep on oral administration of Trichostrongylus axei at 3.0 mg/kg.; in short: as §3
Ovis aries [39] = assay: Activity against adult gastrointestinal helminths of experimentally infected sheep on oral administration of Ostertagia circumcincta at 3.0 mg/kg; 75-90; in short: as §3
Ovis aries [40] = assay: Activity against adult gastrointestinal helminths of experimentally infected sheep on oral administration of Ostertagia circumcincta at 0.1 mg/kg; 75-90; in short: as §3
Ovis aries [41] = assay: Activity against adult gastrointestinal helminths of experimentally infected sheep on oral administration of Cooperia species at 0.1 mg/kg; 75-90; in short: as §3
Ovis aries [42] = assay: Activity against adult gastrointestinal helminths of experimentally infected sheep on oral administration of Haemonchus contortus at 0.1 mg/kg; 75-90; in short: as §2
Ovis aries [43] = assay: Activity against adult gastrointestinal helminths of experimentally infected sheep on oral administration of Trichostrongylus axei at 0.2 mg/kg; 50-74; in short: as §3

SMILES: CC[C@H](C)[C@H]1O[C@]2(C=C[C@@H]1C)C[C@@H]1C[C@@H](C/C=C(\C)[C@@H](O[C@H]3C[C@H](OC)[C@@H](O[C@H]4C[C@H](OC)[C@@H](O)[C@H](C)O4)[C@H](C)O3)[C@@H](C)/C=C/C=C3\CO[C@@H]4[C@H](O)C(C)=C[C@@H](C(=O)O1)[C@]34O)O2 [ABAMECTIN COMPONENT B1A]
- Efficacy (Ovis aries [1]): >90%
- Efficacy (Ovis aries [2]): >90%
- Efficacy (Ovis aries [3]): >90%
- Efficacy (Ovis aries [4]): >90%
- Efficacy (Ovis aries [5]): >90%
- Efficacy (Ovis aries [6]): >90%

SMILES: COC1CC(O[C@@H]2/C(C)=C/C[C@@H]3C[C@@H](C[C@]4(C=C[C@H](C)[C@@H](C(C)C)O4)O3)OC(=O)[C@@H]3C=C(C)[C@@H](O)[C@H]4OC/C(=C\C=C\[C@@H]2C)[C@]43O)OC(C)C1O (stereo not given in full) [AVERMECTIN B1 MONOSACCHARIDE]
- Efficacy (Ovis aries [7]): >90%
- Efficacy (Ovis aries [8]): >90%
- Efficacy (Ovis aries [9]): <50%
- Efficacy (Ovis aries [10]): 75%
- Efficacy (Ovis aries [11]): 75%
- Efficacy (Ovis aries [12]): >90%

SMILES: COC1CC(OC2C(C)OC(O[C@@H]3/C(C)=C/C[C@@H]4C[C@@H](C[C@]5(CC(O)[C@H](C)[C@@H](C(C)C)O5)O4)OC(=O)[C@@H]4C=C(C)[C@@H](O)[C@H]5OC/C(=C\C=C\[C@@H]3C)[C@]54O)CC2OC)OC(C)C1O (stereo not given in full) [AVERMECTIN B2]
- Efficacy (Ovis aries [13]): >90%
- Efficacy (Ovis aries [14]): >90%
- Efficacy (Ovis aries [15]): >90%
- Efficacy (Ovis aries [16]): <50%
- Efficacy (Ovis aries [17]): >90%
- Efficacy (Ovis aries [18]): >90%

SMILES: COC1CC(O[C@@H]2/C(C)=C/C[C@@H]3C[C@@H](C[C@]4(CC(O)[C@H](C)[C@@H](C(C)C)O4)O3)OC(=O)[C@@H]3C=C(C)[C@@H](O)[C@H]4OC/C(=C\C=C\[C@@H]2C)[C@]43O)OC(C)C1O (stereo not given in full) [AVERMECTIN B2 MONOSACCHARIDE]
- Efficacy (Ovis aries [19]): 50%
- Efficacy (Ovis aries [20]): 50%
- Efficacy (Ovis aries [21]): >90%
- Efficacy (Ovis aries [22]): >90%
- Efficacy (Ovis aries [23]): >90%
- Efficacy (Ovis aries [24]): >90%

SMILES: CC[C@H](C)[C@H]1O[C@]2(CC(O)[C@@H]1C)C[C@@H]1C[C@@H](C/C=C(\C)[C@@H](OC3CC(OC)C(OC4CC(OC)C(O)C(C)O4)C(C)O3)[C@@H](C)/C=C/C=C3\CO[C@@H]4[C@H](OC)C(C)=C[C@@H](C(=O)O1)[C@]34O)O2 (stereo not given in full) [AVERMECTIN A2]
- Efficacy (Ovis aries [13]): >90%
- Efficacy (Ovis aries [14]): <50%
- Efficacy (Ovis aries [15]): >90%
- Efficacy (Ovis aries [16]): >90%
- Efficacy (Ovis aries [17]): >90%
- Efficacy (Ovis aries [18]): >90%

SMILES: CO[C@H]1C[C@H](O[C@@H]2/C(C)=C/C[C@@H]3C[C@@H](C[C@]4(CC[C@H](C)[C@@H](C(C)C)O4)O3)OC(=O)[C@@H]3C=C(C)[C@@H](O)[C@H]4OC/C(=C\C=C\[C@@H]2C)[C@]43O)O[C@@H](C)[C@@H]1O
- Efficacy (Ovis aries [25]): >90%
- Efficacy (Ovis aries [26]): >90%
- Efficacy (Ovis aries [27]): >90%
- Efficacy (Ovis aries [28]): >90%
- Efficacy (Ovis aries [29]): >90%
- Efficacy (Ovis aries [30]): 75%

SMILES: CC[C@H](C)[C@H]1O[C@]2(CC[C@@H]1C)C[C@@H]1C[C@@H](C/C=C(\C)[C@@H](O[C@H]3C[C@H](OC)[C@@H](O[C@H]4C[C@H](OC)[C@@H](O)[C@H](C)O4)[C@H](C)O3)[C@@H](C)/C=C/C=C3\CO[C@@H]4[C@H](OC)C(C)=C[C@@H](C(=O)O1)[C@]34O)O2
- Efficacy (Ovis aries [31]): 50%
- Efficacy (Ovis aries [25]): <50%
- Efficacy (Ovis aries [32]): <50%
- Efficacy (Ovis aries [27]): >90%
- Efficacy (Ovis aries [28]): >90%
- Efficacy (Ovis aries [33]): 75%

SMILES: CC1=C[C@H]2C(=O)O[C@H]3C[C@@H](C/C=C(\C)[C@@H](O)[C@@H](C)/C=C/C=C4\CO[C@H]([C@@H]1O)[C@@]42O)O[C@@]1(CC[C@H](C)[C@@H](C(C)C)O1)C3
- Efficacy (Ovis aries [34]): >90%
- Efficacy (Ovis aries [35]): >90%
- Efficacy (Ovis aries [36]): 50%
- Efficacy (Ovis aries [37]): 50%
- Efficacy (Ovis aries [38]): >90%
- Efficacy (Ovis aries [39]): 75%

SMILES: CC[C@H](C)[C@H]1O[C@]2(C=C[C@@H]1C)C[C@@H]1C[C@@H](C/C=C(\C)[C@@H](OC3CC(OC)C(OC4CC(OC)C(O)C(C)O4)C(C)O3)[C@@H](C)/C=C/C=C3\CO[C@@H]4[C@H](OC)C(C)=C[C@@H](C(=O)O1)[C@]34O)O2 (stereo not given in full) [AVERMECTIN A1]
- Efficacy (Ovis aries [40]): 75%
- Efficacy (Ovis aries [13]): <50%
- Efficacy (Ovis aries [15]): <50%
- Efficacy (Ovis aries [41]): 75%
- Efficacy (Ovis aries [18]): <50%
- Efficacy (Ovis aries [42]): 75%

SMILES: CO[C@H]1C[C@H](O[C@H]2[C@H](C)O[C@@H](O[C@@H]3/C(C)=C/C[C@@H]4C[C@@H](C[C@]5(CC[C@H](C)[C@@H](C(C)C)O5)O4)OC(=O)[C@@H]4CC(C)[C@@H](O)[C@H]5OC/C(=C\C=C\[C@@H]3C)[C@]54O)C[C@@H]2OC)O[C@@H](C)[C@@H]1O (stereo not given in full)
- Efficacy (Ovis aries [19]): <50%
- Efficacy (Ovis aries [20]): <50%
- Efficacy (Ovis aries [21]): <50%
- Efficacy (Ovis aries [22]): >90%
- Efficacy (Ovis aries [43]): 50%
- Efficacy (Ovis aries [23]): <50%
